Activity calls are given as the source filed them. The rule behind the calls is not given here.
Key:
CUTLL1 [1] = experiment: Effect on PFAS gene expression in human CUTLL1 cells in absence of 1 uM dexamethasone at 30 uM after 24 hrs by microarray method; assay type: functional, cell-based
Outline: (§1)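 Human CUTLL1 T-ALL cells exposed for 24 h to vehicle (DMSO), dexamethasone alone (1 μM), test compound alone (30 μM), or dexamethasone 1 μM plus compound 30 μM, each in triplicate. Expression profiled by microarray. Glucocorticoid-regulated gene sets from ALL patients on glucocorticoid therapy scored by GSEA. Leading-edge genes compared between the combination and dexamethasone alone.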

CUTLL1 [2] = experiment: Effect on E2F7 gene expression in human CUTLL1 cells in presence of 1 uM dexamethasone at 30 uM after 24 hrs by microarray method; assay type: functional, cell-based
Outline: (§2)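 CUTLL1 T-ALL cells exposed 24 h to vehicle (DMSO), dexamethasone alone (1 μM), test agent alone (30 μM), or dexamethasone (1 μM) plus test agent (30 μM), in triplicate. Expression profiled by microarray. Leading-edge genes from GSEA were compared between the dexamethasone-plus-agent and dexamethasone-alone groups, using glucocorticoid-regulated gene sets from ALL patients on glucocorticoid therapy.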

CUTLL1 [3] = experiment: Effect on ZFP36L2 gene expression in human CUTLL1 cells in presence of 1 uM dexamethasone at 30 uM after 24 hrs by microarray method; assay type: functional, cell-based; outline: as §1
CUTLL1 [4] = experiment: Growth inhibition of human CUTLL1 cells with low GR expression levels at 50 uM after 48 hrs by alamar blue assay; assay type: functional, cell-based
Outline: (§3)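 Human CUTLL1 T-ALL cells engineered to express high (overexpressed) or low (knockdown) glucocorticoid receptor levels. Exposed to compound alone or with 1 μM dexamethasone. Alamar blue growth inhibition read after 48 h.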

CUTLL1 [5] = experiment: Effect on BTG1 gene expression in human CUTLL1 cells in absence of 1 uM dexamethasone at 30 uM after 24 hrs by microarray method; assay type: functional, cell-based; outline: as §2
CUTLL1 [6] = experiment: Effect on RUVBL1 gene expression in human CUTLL1 cells in presence of 1 uM dexamethasone at 30 uM after 24 hrs by microarray method; assay type: functional, cell-based; outline: as §1
CUTLL1 [7] = experiment: Effect on GINS2 gene expression in human CUTLL1 cells in absence of 1 uM dexamethasone at 30 uM after 24 hrs by microarray method; assay type: functional, cell-based; outline: as §2
CUTLL1 [8] = experiment: Growth inhibition of human CUTLL1 cells with high GR expression levels at 50 uM after 48 hrs by alamar blue assay; assay type: functional, cell-based; outline: as §3
CUTLL1 [9] = experiment: Effect on ALYREF gene expression in human CUTLL1 cells in presence of 1 uM dexamethasone at 30 uM after 24 hrs by microarray method; assay type: functional, cell-based; outline: as §2
CUTLL1 [10] = experiment: Effect on PAICS gene expression in human CUTLL1 cells in absence of 1 uM dexamethasone at 30 uM after 24 hrs by microarray method; assay type: functional, cell-based; outline: as §2
CUTLL1 [11] = experiment: Increase in GR expression in human CUTLL1 cells at < 25 uM after 24 hrs by RT-qPCR method; assay type: functional, cell-based
CUTLL1 [12] = experiment: Effect on APITD1 gene expression in human CUTLL1 cells in absence of 1 uM dexamethasone at 30 uM after 24 hrs by microarray method; assay type: functional, cell-based; outline: as §2
CUTLL1 [13] = experiment: Effect on BCCIP gene expression in human CUTLL1 cells in presence of 1 uM dexamethasone at 30 uM after 24 hrs by microarray method; assay type: functional, cell-based; outline: as §2
CUTLL1 [14] = experiment: Effect on SKP2 gene expression in human CUTLL1 cells in presence of 1 uM dexamethasone at 30 uM after 24 hrs by microarray method; assay type: functional, cell-based; outline: as §1
[15] = Growth inhibition of human CUTLL1 cells in absence of 1 uM dexamethasone after 48 hrs by alamar blue assay; assay type: functional, cell-based; conditions: CUTLL1, 48 h
Outline: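 CUTLL1 cells given compound alone or with dexamethasone 1 μM. Growth inhibition measured by alamar blue after 48 h.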

CUTLL1 [16] = experiment: Growth inhibition of human CUTLL1 cells at 50 uM in presence of MG262 after 48 hrs by alamar blue assay; assay type: functional, cell-based
CUTLL1 [17] = experiment: Effect on CDC45 gene expression in human CUTLL1 cells in absence of 1 uM dexamethasone at 30 uM after 24 hrs by microarray method; assay type: functional, cell-based; outline: as §2
CUTLL1 [18] = experiment: Effect on CHEK1 gene expression in human CUTLL1 cells in presence of 1 uM dexamethasone at 30 uM after 24 hrs by microarray method; assay type: functional, cell-based; outline: as §2
CUTLL1 [19] = experiment: Effect on GGNBP2 gene expression in human CUTLL1 cells in absence of 1 uM dexamethasone at 30 uM after 24 hrs by microarray method; assay type: functional, cell-based; outline: as §2
CUTLL1 [20] = experiment: Effect on NME1 gene expression in human CUTLL1 cells in absence of 1 uM dexamethasone at 30 uM after 24 hrs by microarray method; assay type: functional, cell-based; outline: as §2
CUTLL1 [21] = experiment: Effect on USP1 gene expression in human CUTLL1 cells in absence of 1 uM dexamethasone at 30 uM after 24 hrs by microarray method; assay type: functional, cell-based; outline: as §1
CUTLL1 [22] = experiment: Effect on RPS14 gene expression in human CUTLL1 cells in presence of 1 uM dexamethasone at 30 uM after 24 hrs by microarray method; assay type: functional, cell-based; outline: as §1
CUTLL1 [23] = experiment: Induction of PARP1 cleavage in human CUTLL1 cells at 25 uM after 24 hrs by western blotting method; assay type: functional, cell-based
Outline: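 CUTLL1 cells exposed 24 h to compound (25 μM) alone, with 1 μM dexamethasone, or with dexamethasone plus 1 μM RU486. Apoptosis read as cleaved PARP by Western blot, quantified as fold change.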

CUTLL1 [24] = experiment: Effect on RANBP1 gene expression in human CUTLL1 cells in presence of 1 uM dexamethasone at 30 uM after 24 hrs by microarray method; assay type: functional, cell-based; outline: as §1
[25] = biological target: Gamma-secretase (Homo sapiens) (UniProt Q96BI3+Q9NZ42+Q8WW43+P49768+Q92542+P49810); experiment: Inhibition of gamma secretase in human CUTLL1 cells assessed as effect on NOTCH cleavage level at 25 uM in presence of 1 uM dexamethasone after 24 hrs by Western blotting; assay type: cell-based
Outline: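 Western blot of intracellular NOTCH (ICN) in CUTLL1 cells after 24 h exposure to compound alone or with 1 μM dexamethasone. The γ-secretase inhibitor Compound E (100 nM) plus dexamethasone was the reference treatment.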

CUTLL1 [26] = experiment: Growth inhibition of human CUTLL1 cells at 50 uM in presence of staurosporine after 48 hrs by alamar blue assay; assay type: functional, cell-based
CUTLL1 [27] = experiment: Growth inhibition of human CUTLL1 cells at 50 uM in presence of deferoxamine after 48 hrs by alamar blue assay; assay type: functional, cell-based
CUTLL1 [28] = experiment: Effect on GGNBP2 gene expression in human CUTLL1 cells in presence of 1 uM dexamethasone at 30 uM after 24 hrs by microarray method; assay type: functional, cell-based; outline: as §2
CUTLL1 [29] = experiment: Effect on ZWINT gene expression in human CUTLL1 cells in presence of 1 uM dexamethasone at 30 uM after 24 hrs by microarray method; assay type: functional, cell-based; outline: as §1
CUTLL1 [30] = experiment: Effect on ZFP36L2 gene expression in human CUTLL1 cells in absence of 1 uM dexamethasone at 30 uM after 24 hrs by microarray method; assay type: functional, cell-based; outline: as §1
CUTLL1 [31] = experiment: Effect on NXT1 gene expression in human CUTLL1 cells in presence of 1 uM dexamethasone at 30 uM after 24 hrs by microarray method; assay type: functional, cell-based; outline: as §2
CUTLL1 [32] = experiment: Effect on SMC2 gene expression in human CUTLL1 cells in absence of 1 uM dexamethasone at 30 uM after 24 hrs by microarray method; assay type: functional, cell-based; outline: as §1

inhibition [25]: inactive
SMILES: Nc1ncc(-c2ccncc2)c(C2CC2)n1
Activity (CUTLL1 [1]): inactive | Activity (CUTLL1 [2]): Active | Activity (CUTLL1 [3]): Active | growth inhibition (GI) (CUTLL1 [4]): inactive | Activity (CUTLL1 [5]): inactive | Activity (CUTLL1 [6]): Active | Activity (CUTLL1 [7]): inactive | growth inhibition (GI) (CUTLL1 [8]): inactive | Activity (CUTLL1 [9]): Active | Activity (CUTLL1 [10]): inactive | Activity (CUTLL1 [11]): inactive | Activity (CUTLL1 [12]): inactive | Activity (CUTLL1 [13]): Active | Activity (CUTLL1 [14]): Active | EC50 [15]: ≥ 100 µM | growth inhibition (GI) (CUTLL1 [16]): inactive | Activity (CUTLL1 [17]): inactive | Activity (CUTLL1 [18]): Active | Activity (CUTLL1 [19]): inactive | Activity (CUTLL1 [20]): inactive | Activity (CUTLL1 [21]): inactive | Activity (CUTLL1 [22]): Active | Activity (CUTLL1 [23]): inactive | Activity (CUTLL1 [24]): Active | growth inhibition (GI) (CUTLL1 [26]): inactive | growth inhibition (GI) (CUTLL1 [27]): inactive | Activity (CUTLL1 [28]): Active | Activity (CUTLL1 [29]): Active | Activity (CUTLL1 [30]): inactive | Activity (CUTLL1 [31]): Active | Activity (CUTLL1 [32]): inactive

Reference: ChEMBL document CHEMBL3351896, “Small Molecule that Reverses Dexamethasone Resistance in T-cell Acute Lymphoblastic Leukemia (T-ALL)” (ACS Med Chem Lett, 2014)
